How the values were obtained:
[1] = Half life period was determined for the compound at 100 mg/kg concentration, os route; conditions: in vivo, po
[2] = Urinary excretion for the compound was evaluated as percent dose excreted at 25 mg/kg intraperitoneal dosage; assay type: ADME, organism-based; design: dose 25 mg/kg, route intraperitoneal; conditions: urine, ip
Procedure, shortened: (§1)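 Fasted male Wistar rats (180–230 g) given the drug ip in carboxymethyl cellulose. Plasma and urine extracted with CHCl₃ from citrate buffer pH 6.2 with internal standard. Analysis by reverse-phase C-18 HPLC, 0.1% AcOH/MeOH gradient, 245 nm UV. Urinary clearance and total clearance derived as pharmacokinetic parameters.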

[3] = Tissue levels determined 1 hr after peroral dose of 50 mg/kg in heart; conditions: po
[4] = Urinary excretion for the compound was evaluated as percent dose excreted at 10 mg/kg intraperitoneal dosage; assay type: ADME, organism-based; design: dose 10 mg/kg, route intraperitoneal; conditions: urine, ip; procedure, shortened: as §1
[5] = Ratio of AUC from os administration to AUC from ip administration at a dose of 25 mg/kg; assay type: ADME, organism-based; design: dose 25 mg/kg, route intraperitoneal; conditions: in vivo
Procedure, shortened: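 Fasted male Wistar rats (180–230 g), drug suspended in carboxymethyl cellulose, given orally or ip. Plasma (heparinized) and urine from metabolic cages were sampled at various times. The unchanged drug was measured by HPLC after CHCl3 extraction at pH 6.2 with an internal standard, on a C-18 column with an AcOH/MeOH gradient and UV detection at 245 nm. Interassay and intraassay variability was about 10%.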

[6] = Ratio of tissue (heart) levels to plasma levels after 15 hr of treatment; assay type: ADME
Procedure, shortened: (§2)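 Male Wistar rats received 50 mg/kg po and were killed at 1 and 15 h. Tissue homogenates and plasma extracted with CHCl₃ after adding internal standard and pH 6.2 citrate buffer. Drug quantified by C-18 HPLC with UV at 245 nm. Tissue level divided by plasma level.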

[7] = Peak plasma concentration at a dose of 200 mg/kg, oral route in human; assay type: ADME, organism-based; design: dose 200 mg/kg, route oral; conditions: read-out: Activity
Procedure, shortened: (§3)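 Four healthy volunteers of both sexes took oral capsules (100 mg units) at three dose levels. Venous blood drawn into heparinized tubes and plasma obtained by low-speed centrifugation. Urine collected. Unchanged drug in plasma and urine determined by C-18 HPLC after CHCl₃ extraction, with UV detection at 245 nm.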

[8] = Ratio of tissue (kidney) levels to plasma levels after 15 hr of treatment; assay type: ADME; procedure, shortened: as §2
[9] = Ratio of tissue (heart) levels to plasma levels after 1 hr of treatment; assay type: ADME; procedure, shortened: as §2
[10] = Half life period was determined for the compound at 50 mg/kg concentration, os route; conditions: in vivo, po
[11] = Urinary excretion for the compound was evaluated as percent dose excreted at 400 mg/kg oral dosage in human; assay type: ADME, organism-based; design: dose 400 mg/kg, route oral; conditions: urine; procedure, shortened: as §3
[12] = Lethal dose after single iv administration to rat was determined; assay type: toxicity, organism-based; conditions: in vivo
Procedure, shortened: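 Male Wistar rats (130-150 g) were given single intravenous doses at no fewer than three levels. Deaths were counted over 14 days, and LD50 was calculated by the Litchfield and Wilcoxon method.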

[13] = Peak plasma concentration at a dose of 100 mg/kg, os route in rat suspended in carboxymethyl cellulose (CMC); assay type: ADME, organism-based; design: dose 100 mg/kg; conditions: po, read-out: Activity
Procedure, shortened: (§4)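 Fasted male Wistar rats (180–230 g) dosed orally, suspended in carboxymethyl cellulose. Plasma and urine assayed by HPLC: sample plus internal standard and citrate buffer (0.1 M, pH 6.2), extracted into CHCl₃, dried, redissolved in MeOH. Separation on C-18 with 0.1% AcOH/MeOH gradient, UV detection at 245 nm.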

[14] = Urinary clearance was determined in rat at 25 mg/kg intraperitoneal dosage; assay type: ADME, organism-based; design: dose 25 mg/kg, route intraperitoneal; conditions: urine, ip, read-out: CL_renal (converted); procedure, shortened: as §1
[15] = Half life period was determined for the compound at 100 mg/kg concentration, oral route in human; assay type: ADME, organism-based; design: dose 100 mg/kg, route oral; conditions: in vivo; procedure, shortened: as §3
in vivo [16] = conditions: heart, po, 50 mg/kg
[17] = Time taken for peak plasma concentration at a dose of 25 mg/kg, os route in rat suspended in carboxymethyl cellulose (CMC); assay type: ADME, organism-based; design: dose 25 mg/kg; conditions: po; procedure, shortened: as §4
[18] = Peak plasma concentration at a dose of 20 mg/kg, oral route in monkey (Macaca fascicularis) suspended in carboxymethyl cellulose (CMC);Range is between (5.5-6); assay type: ADME, organism-based; design: dose 20 mg/kg, route oral; conditions: cynomolgus monkey, read-out: Activity
Procedure, shortened: (§5)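 Four male beagle dogs or two Macaca fascicularis monkeys dosed orally, suspended in carboxymethyl cellulose. Venous blood collected into heparinized tubes and plasma separated by low-speed centrifugation. Urine gathered in metabolic cages. Unchanged drug measured by C-18 HPLC (extraction, UV 245 nm).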

Enterobacter cloacae = assay: In vitro antibacterial activity against clinical isolates of Enterobacter cloacae 041 (gram negative) by agar dilution assay.; assay type: functional
Procedure, shortened: (§6)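 Agar dilution on Isosensitest agar; compound incorporated by twofold serial dilution. Overnight broth cultures delivered by multipoint inoculator at 10⁵ CFU per point. Plates read after 18 h at 37 °C. MIC taken as the lowest concentration giving complete growth inhibition.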

[19] = Urinary excretion for the compound was evaluated as percent dose excreted at 200 mg/kg oral dosage in human; assay type: ADME, organism-based; design: dose 200 mg/kg, route oral; conditions: urine; procedure, shortened: as §3
[20] = Tissue levels determined 1 hr after peroral dose of 50 mg/kg in liver; conditions: po
in vivo [21] = conditions: plasma, po, 50 mg/kg
[22] = Urinary excretion for the compound was evaluated as percent dose excreted at 20 mg/kg oral dosage in dog (beagle);Range is between (8-10).; assay type: ADME, organism-based, Canis lupus familiaris; design: dose 20 mg/kg, route oral; conditions: urine; procedure, shortened: as §5
[23] = Time taken for peak plasma concentration at a dose of 20 mg/kg, oral route in dog(beagle) suspended in carboxymethyl cellulose (CMC); assay type: ADME, organism-based, Canis lupus familiaris; design: dose 20 mg/kg, route oral; procedure, shortened: as §5
Klebsiella pneumoniae = assay: In vitro antibacterial activity against clinical isolates of Klebsiella pneumoniae-4 (gram negative) by agar dilution assay.; assay type: functional; procedure, shortened: as §6
[24] = Half life period was determined for the compound at 400 mg/kg concentration, oral route in human; assay type: ADME, organism-based; design: dose 400 mg/kg, route oral; conditions: in vivo; procedure, shortened: as §3

For `CN1CCN(c2c(F)cc3c(=O)c(C(=O)O)cn4c3c2SCC4)CC1` [RUFLOXACIN], the half-life [1] was 8.7 h, the dose excreted [2] was 22.2% and the concentration at 1 h [3] was 31000 ng/mL. It also gave a dose excreted [4] of 26%, a Ratio [5] of 0.85 and a Kp at 15 h [6] of 1.7. For the same compound, the Cmax [7] was 1920 ng/mL, the Kp at 15 h [8] was 2.7 and the Kp at 1 h [9] was 3. It also gave a half-life [10] of 8.7 h, a dose excreted [11] of 33% and an LD50 [12] of 285 mg/kg. The Cmax [13] was 21000 ng/mL, the CL renal [14] was 0.79 mL/min/kg and the half-life [15] was 30 h. For the same compound, the concentration at 15 h (in vivo [16]) was 5000 ng/mL, the Tmax [17] was 1 h and the Cmax [18] was 5500 ng/mL. For the same compound, the MIC (Enterobacter cloacae) was under 0.39 µg/mL, the dose excreted [19] was 55% and the concentration at 1 h [20] was 80000 ng/mL. It also gave a concentration at 15 h (in vivo [21]) of 3000 ng/mL, a dose excreted [22] of 8% and a Tmax [23] of 4 h. The MIC (Klebsiella pneumoniae) was under 0.39 µg/mL and the half-life [24] was 32 h.
